Screens (PubChem)
DDE Tn7 FP inh: DD(E)-Tn7 binding inhibition, primary FP screen. P02675. FP displacement of FITC-Tn7 peptide from fibrin DD(E); 0% = median of compound wells per plate. inhibition, % at 8.3 µM. 0.13% of 370,000 active;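 active = inhibition above the mean of compounds falling within the control limits plus 3 SD of them, cut at about 14% in these data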;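 also: 0% = plate median of compound wells and 100% = 10 µM Aha-Tn7 peptide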
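Assay system: Human clot-derived fibrin DD(E) complex | Buffer or medium: Tris/NaCl/CaCl2 buffer, pH 7.8 | Repeats: One replicate per compound | Benchmarks: Aha-Tn7 high control | Measure: % inhibition scaled between sample-field median and high-control FP | Schedule: 10 min plus 3 h, room temperature | Signal: Fluorescence polarization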
HTRA1 inh: inhibitors of human serine peptidase HTRA1. Q92743. recombinant HTRA1, FP-rhodamine activity-based probe, fluorescence polarization. inhibition, % at 5.96 µM. 0.5% of 340,000 active. AID 504803; in the data active = inhibition above about 36%;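 also: 0% = enzyme with DMSO and 100% = wells lacking enzyme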
ABHD4 inh: inhibitors of mouse ABHD4. AID 720543. 0.54% of 370,000 active. inhibition, % at 8.92 µM. purified mABHD4, FP-Rh probe fluorescence polarization. Q8VD66;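 active = inhibition exceeding the mean over every tested compound plus 3 SD, cut at about 30% in these data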;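 also: 0% = plate median of compound wells and 100% = S159A mutant with DMSO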
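System: mouse ABHD4 enzyme, wild type / Medium: HEPES pH 7.0, NaCl, Pluronic buffer / Reagent: FP-Rh activity-based fluorescent probe / Control set: S159A mutant high control, sample median low control / Detection: fluorescence polarization with parallel and perpendicular emission, 525/598 nm / Schedule: 45 min + 60 min at 25 °C / Compound dosing: 8.92 µM, single dose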
TCR-CD3 inh: inhibitors of human TCR-CD3 interaction; TAMRA-labeled TCR probe fluorescence, biochemical; inhibition, % at 9.4 µM; 0.37% of 360,000 active; AID 651800; in the data active = inhibition above about 19%;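 also: recombinant mutant TCR 2C K166C tagged with TAMRA read by polarization; 0% = receptor in buffer alone and 100% = receptor with positive control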
Tn6 DDE FP: inhibitors of Tn6 peptide binding to human fibrin DD(E). P02675. Fibrin DD(E) TRITC-Tn6 fluorescence polarization displacement. inhibition, % at 8.3 µM. 0.21% of 370,000 active;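 active = inhibition above a per-campaign cutoff: mean of compounds within control limits plus 3 SD, cut at about 15% in these data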;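 also: 0% = median of all compound wells on the plate and 100% = blocking peptide control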
SIAE inh: blocks human sialic acid acetylesterase. inhibition, % at 9.66 µM. SIAE FP-Rh probe binding, fluorescence polarization. 0.69% of 370,000 active. Q9HAT2. AID 1053197;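 active = inhibition above a cutoff: mean of compounds within the control limits plus 3 SD of those, cut at about 17% in these data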;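 also: 0% = plate median of compound wells and 100% = probe without SIAE protein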
Target sequence (Q9HAT2 whole entry, looked up): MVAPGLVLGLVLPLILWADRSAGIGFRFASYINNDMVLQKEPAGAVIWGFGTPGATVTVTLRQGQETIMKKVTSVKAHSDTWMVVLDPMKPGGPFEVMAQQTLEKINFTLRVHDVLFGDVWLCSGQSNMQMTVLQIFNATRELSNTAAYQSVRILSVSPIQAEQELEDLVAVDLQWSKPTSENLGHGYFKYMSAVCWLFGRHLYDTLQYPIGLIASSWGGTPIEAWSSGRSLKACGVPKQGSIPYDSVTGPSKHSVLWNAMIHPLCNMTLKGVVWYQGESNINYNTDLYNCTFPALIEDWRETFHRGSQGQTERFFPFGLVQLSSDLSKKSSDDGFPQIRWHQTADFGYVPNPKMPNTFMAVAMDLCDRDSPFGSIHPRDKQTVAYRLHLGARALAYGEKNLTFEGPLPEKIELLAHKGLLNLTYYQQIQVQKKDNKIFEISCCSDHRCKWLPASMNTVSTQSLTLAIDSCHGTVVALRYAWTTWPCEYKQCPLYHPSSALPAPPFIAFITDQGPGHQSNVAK
SIAE confirm: human SIAE inhibition, confirmation | shares compounds with SIAE inh | SIAE FP-Rh activity-based probe, fluorescence polarization | inhibition, % at 9.66 µM | 13% of 2,300 active;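 active = mean inhibition of the replicates above the hit cutoff set in the primary screen, cut at about 17% in these data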;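 also: 0% = SIAE with DMSO and probe and 100% = probe without SIAE; inhibitors lower polarization as more probe stays unbound to SIAE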
* = called active by the depositor; / = no result given. Most compounds without a hit are left out; they make up all but 1.8% or so of the library.

SMILES	DDE Tn7 FP inh	HTRA1 inh	ABHD4 inh	TCR-CD3 inh	Tn6 DDE FP	SIAE inh	SIAE confirm
COC(=O)C1=C(O)/C(=C\c2ccc(CNS(=O)(=O)c3ccc(Cl)cc3)o2)N=C1C	-1	34	29	14	-1	22*	-5
NC(=O)c1ccc(NC(=O)COC(=O)CC2CC3CCC2C3)cc1 (configuration not stated)	-6	0	-4	-1	-2	-2	/
CCCCN1C[C@@H](COCc2ccccc2)Oc2cc(F)ccc2S1(=O)=O	-5	/	-7	/	-5	0	/
COc1ccc(-c2nnc(SCC(=O)N/N=C\C=C/c3ccco3)n2-c2ccc(C)cc2)cc1	0	/	-1	/	-5	-7	/
CC1CCN(C(=O)/C(=C\c2ccco2)NC(=O)c2ccccc2)CC1	2	0	9	-10	-3	23*	2
O=C(NNC(=O)c1ccccc1-n1cccc1)c1cccc(Cl)c1	0	2	-5	-6	-2	-4	/
O=C(COC(=O)c1ccc(CSc2ccc(Cl)cc2)cc1)Nc1ccccc1	-4	-3	1	1	-3	20*	-4
O=C(CN(CCc1ccccc1)S(=O)(=O)c1ccc(F)cc1)N1CCOCC1	-4	/	8	/	1	4	/
CN(C)S(=O)(=O)c1cccc(C(=O)NC2CCSc3ccccc32)c1 (configuration not stated)	2	1	4	3	-2	25*	-4
Cc1ccc(S(=O)(=O)N2CCN(C(=O)CCC(=O)NCc3ccc(F)cc3)CC2)cc1	0	0	6	-3	6	18*	2
OC1C2(Cc3ccccc3)CN3CCN(C2)CC1(Cc1ccccc1)C3 (configuration not stated)	9	7	-8	0	-4	-2	/
O=C(CN1CCN(c2ccc(O)cc2)CC1)Nc1cc(S(=O)(=O)N2CCCCC2)ccc1Cl	-2	4	17	1	1	21*	2
Cc1ccc([N+](=O)[O-])cc1NC(=O)C1CCN(S(C)(=O)=O)CC1	1	0	5	1	0	20*	3
Cc1ccc(C(=O)OCC(=O)Nc2ccccc2)cc1NC(=O)c1ccco1	3	-10	-2	-3	-3	1	/
Cc1cccc(NC(=S)N/N=C/c2cccc(O)c2)c1C	-5	-1	-9	-4	-2	6	/
O=C(CSc1nc(O)c(C2CCCCC2)c(=O)[nH]1)NCC1CCCO1 (configuration not stated)	7	6	7	-4	-7	17*	6
O=C(c1ccc([N+](=O)[O-])cc1)N1CCOCC1	-12	8	5	-3	5	18*	-3
CCn1c(SCC(=O)Nc2ccccc2)nc2ccccc2c1=O	-2	-7	0	2	3	17*	4
Cc1sc(NC(=O)CS(=O)(=O)c2ccccc2)c(C(N)=O)c1C	5	4	0	6	-3	17*	1
COc1ccc(CN2C(C(=O)NCC(C)C)CSCCS2(=O)=O)cc1 (configuration not stated)	1	/	1	/	3	-5	/
Cc1ccc(-c2cc(C(=O)NCCCN3CCOCC3)no2)cc1	-4	-7	3	0	5	0	/
COCc1cc(C)nc(SCC(=O)Nc2ccc3c(c2)OCO3)c1C#N	4	1	-8	0	-2	17*	0
COc1ccc(/C=N/N2C(=O)CSC2=S)cc1	5	0	8	5	-1	-5	/
COc1ccc2nc(SCC(=O)N(C)CC(=O)Nc3ccc(F)cc3)[nH]c2c1	1	-4	7	2	-1	18*	-3
N#Cc1c(N(CCO)CCO)nc(N)c2c(N)nc3c(c12)CC(=O)N3Cc1cccs1	/	18	/	/	/	/	/
SMILES	DDE Tn7 FP inh	HTRA1 inh	ABHD4 inh	TCR-CD3 inh	Tn6 DDE FP	SIAE inh	SIAE confirm
COc1cc(NC(=O)CSc2nc3ncnc(N)c3[nH]2)c(C(=O)O)cc1OC	2	-3	-5	-1	7	18*	1
O=C1CCC2(CCC(c3ccccc3)CC2)N1CC[C@@H](O)c1ccccc1 (some centres not stated)	3	/	1	/	-6	9	/
COCc1cc(N2CCNC[C@@H]2C)ccc1N1CCN(Cc2ccccc2)[C@H](C)C1	-4	/	9	-8	-3	17*	4
COc1ccc(NC(=O)N(C)C[C@H]2OCc3cnnn3CCCC(=O)N([C@H](C)CO)C[C@@H]2C)c(OC)c1	11	/	-2	-3	9	21*	0
CC(=O)C1C(=O)c2c(cccc2[N+](=O)[O-])C1=Nc1ccccc1C (configuration not stated)	3	/	6	-9	3	3	/
COc1ccc(-c2ccc(/C=C(\NC(=O)c3ccccc3)C(=O)N3CCOCC3)o2)cc1	3	4	9	-8	6	17*	-1
O=C(Nc1ccc(-c2csc(Nc3ccccc3)n2)cc1)c1cc([N+](=O)[O-])cc(C(F)(F)F)c1	1	2	9	0	-1	40*	20*
COc1ccc(C2(O)CN(c3ccc(C)cc3)C3=[N+]2CCCC3)cc1 (configuration not stated)	-2	-4	4	3	-1	20*	10
CC(C)(C)c1ccc(OCCNC(=S)Nc2ccccc2)cc1	-4	-46	-24	7	4	17*	-11
CCOC(=O)c1c(-c2ccccc2)oc2ccc(O)c(CN(C)C)c12	6	3	2	4	0	-3	/
COc1cc(OC)c(C2SCCCS2)cc1OC	6	-1	-3	-7	4	18*	1
CCCCCCCCN1C(=O)[C@@H](CC(=O)N2CCN(C(=O)OCC)CC2)C[C@@]2(C(=O)OC)C1=C[C@H](COCc1ccccc1)O[C@@H]2C	-5	/	4	/	1	3	/
CC(C)[C@H](N)C(=O)N[C@H](C(=O)N1CCC2CCN(S(=O)(=O)c3ccccc3)CC21)C(C)C (some centres not stated)	-5	/	4	/	1	-3	/
N#C/C(=C\c1cc2ccccc2nc1N1CCOCC1)C(=O)Nc1ccc(N2CCOCC2)cc1	0	0	0	-8	4	20*	7
O=C1C(Cl)=C(N2CCCCC2)C(=O)N1Cc1ccccc1	9	-10	2	8	-5	18*	1
NC(=O)C1CCN(c2nc(-c3ccc(Oc4ccccc4)cc3)cs2)CC1	1	/	6	/	3	3	/
Nc1ccc2nc(-c3cc(Cl)c(N)c(Cl)c3)[nH]c2c1	4	32	22	-11	-20	24*	13
CCOC(=O)c1cccc(-c2cc(C(C)=O)c3n(c2=O)CCC3)c1	5	/	0	/	0	0	/
Cc1ccc(C)c(Cn2cnc3c(cnn3C(C)(C)C)c2=O)c1	12	-5	-7	2	1	22*	-2
